Assay results pooled from the literature.
Compare with care: the assays were run in different laboratories.

Cc1nc2ccc(Cl)cn2c1C(=O)N1CCN(Cc2cn(-c3ccccc3Cl)nn2)CC1  IC50 (Leishmania major; parasite growth, resazurin; 72 h, promastigote): 91.5 µM
C=CCn1c(-c2ccc(Cl)c(Cl)c2)nc2ccccc21  MIC (Enterococcus faecalis; microbial growth, broth dilution; ATCC29212): 64 µg/mL
N=C(NCCCCCCNC(=N)NC(=N)Nc1ccc(Cl)cc1)NC(=N)Nc1ccc(Cl)cc1  IC50 (Acanthamoeba griffini; parasite growth, resazurin; 96 h): 7.38 µM
C#CCCCCCCCCC=CCC(O)CC(O)CO (stereo not drawn)  IC50 (Aspergillus fumigatus; microbial growth, resazurin; ATCC204305): > 8 µg/mL
CC1=NN(CNc2ccc(Cl)cc2)C(=O)C1=NNn1c(-c2ccccc2)nc2ccccc2c1=O  MIC (Aspergillus fumigatus; microbial growth, broth dilution): 51.5 µM
Cc1ccn2c(C(=O)N3CCN(Cc4cn(-c5ccc([N+](=O)[O-])cc5)nn4)CC3)c(C)nc2c1  IC50 (Leishmania major; parasite growth, resazurin; 72 h, promastigote): > 500 µM
C[C@@H]1[C@H](O)[C@@H](C)/C=C/C=C/C=C/C=C/C=C/C=C/C=C/[C@H](O[C@@H]2O[C@H](C)[C@@H](O)[C@H](N)[C@@H]2O)C[C@@H]2O[C@](O)(C[C@@H](O)C[C@@H](O)[C@H](O)CC[C@@H](O)C[C@@H](O)CC(=O)O[C@H]1C)C[C@H](O)[C@H]2C(=O)O  MIC (Aspergillus fumigatus; microbial growth; ATCC204305): 1.35 µM
C[C@@H](c1ncncc1F)[C@](O)(Cn1cncn1)c1ccc(F)cc1F  IC50 (Acanthamoeba griffini; parasite growth, resazurin; 7 days): 37.6 µM
O=C1NN=C(N=Cc2ccc(O)cc2O)C1=NNn1c(-c2ccccc2)nc2ccccc2c1=O  MIC (Aspergillus fumigatus; microbial growth, broth dilution): 53.5 µM
Cc1ccc2nc(-c3ccc(Cl)c(Cl)c3)[nH]c2c1  MIC (Enterococcus faecalis; microbial growth, broth dilution; ATCC29212): 16 µg/mL
Cc1ccn2c(C(=O)N3CCN(Cc4cn(-c5ccccc5)nn4)CC3)c(C)nc2c1  IC50 (Leishmania major; parasite growth, resazurin; 72 h, promastigote): 246 µM
CC1(C)S[C@@H]2[C@H](NC(=O)[C@H](N)c3ccccc3)C(=O)N2[C@H]1C(=O)O  inhibition (Enterococcus faecalis; microbial growth, agar dilution; ATCC33186; 26.93 µM): 100%
COc1ccc(-c2nc3ccccc3[nH]2)cc1O  MIC (Enterococcus faecalis; microbial growth, broth dilution; ATCC29212): 64 µg/mL
CCCCCCCCCCCCCCCCOP(=O)([O-])OCC[N+](C)(C)C  IC50 (Leishmania major; parasite growth, resazurin; 72 h, promastigote): 12.6 µM
Fc1ccc(-c2nc3ccccc3[nH]2)cc1  MIC (Enterococcus faecalis; microbial growth, broth dilution; ATCC29212): 256 µg/mL
CN(C)N1C(=O)c2ccccc2C1CB1OC(C)(C)C(C)(C)O1 (stereo not drawn)  IC50 (Leishmania major; parasite growth; intracellular, amastigote): 94.6 µM
Cc1ccc(C)n1-c1ccc(-c2nnc(S)s2)cc1  MIC (Enterococcus faecalis; microbial growth, broth dilution; ATCC14506; 18 h): 1 µg/mL
CCCc1cn(CCN2CCN(C(=O)c3c(C)nc4cc(C)ccn34)CC2)nn1  IC50 (Leishmania major; parasite growth, resazurin; 72 h, promastigote): 176 µM
C=CCn1c(-c2ccc([N+](=O)[O-])cc2)nc2ccccc21  MIC (Enterococcus faecalis; microbial growth, broth dilution; ATCC29212): 64 µg/mL
CCCCCCCCCc1cn(CCN2CCN(C(=O)c3c(C)nc4cc(C)ccn34)CC2)nn1  IC50 (Leishmania major; parasite growth, resazurin; 72 h, promastigote): 38.5 µM
Cc1ccc2nc(-c3ccncc3)[nH]c2c1  MIC (Enterococcus faecalis; microbial growth, broth dilution; ATCC29212): 64 µg/mL
